Assay results taken from PMC4733660 (Organic & biomolecular chemistry, 2010).
pIC50: −log10 of the molar value. Where two headings read alike, the source gives them in different places.

Experiments:
Format in all cases: biochemical
PHD2 = PHD2 (Homo sapiens, UniProt Q9GZT9); assay: PHD2 fluorescence-based; settings: for PHD2 Residual Activity (%): HTRF-based assay, enzyme concentration 20 nM, 400 μM compound concentration; for PHD2 inhibition (in words): 400 μM inhibitor concentration
JMJD2E = biological target: T1, JMJD2E (Homo sapiens, UniProt B2RXH2); assay: FDH-coupled spectrophotometric turnover assay of JMJD2E; settings: for JMJD2E Residual Activity (%): enzyme concentration 400 nM, 200 μM compound concentration
T1 sequence (B2RXH2 1-506): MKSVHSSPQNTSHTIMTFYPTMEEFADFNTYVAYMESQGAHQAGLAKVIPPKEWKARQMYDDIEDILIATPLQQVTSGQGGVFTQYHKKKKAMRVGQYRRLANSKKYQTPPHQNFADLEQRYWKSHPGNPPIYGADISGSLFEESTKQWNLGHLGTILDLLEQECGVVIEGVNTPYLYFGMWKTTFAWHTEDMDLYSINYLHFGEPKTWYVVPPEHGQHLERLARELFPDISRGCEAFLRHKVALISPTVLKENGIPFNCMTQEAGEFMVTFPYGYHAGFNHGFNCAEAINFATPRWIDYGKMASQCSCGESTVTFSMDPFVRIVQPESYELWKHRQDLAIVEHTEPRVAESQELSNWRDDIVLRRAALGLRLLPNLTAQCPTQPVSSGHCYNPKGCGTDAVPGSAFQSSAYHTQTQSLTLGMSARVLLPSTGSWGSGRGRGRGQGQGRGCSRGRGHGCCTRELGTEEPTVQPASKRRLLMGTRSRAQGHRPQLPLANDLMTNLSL

[1] = biological target: T2, formaldehyde dehydrogenase (FDH) (Pseudomonas putida, UniProt P46154); assay: FDH counterscreen, spectrophotometric assay; settings: enzyme concentration 50 μM, 200 μM compound concentration
T2 sequence (P46154 1-399): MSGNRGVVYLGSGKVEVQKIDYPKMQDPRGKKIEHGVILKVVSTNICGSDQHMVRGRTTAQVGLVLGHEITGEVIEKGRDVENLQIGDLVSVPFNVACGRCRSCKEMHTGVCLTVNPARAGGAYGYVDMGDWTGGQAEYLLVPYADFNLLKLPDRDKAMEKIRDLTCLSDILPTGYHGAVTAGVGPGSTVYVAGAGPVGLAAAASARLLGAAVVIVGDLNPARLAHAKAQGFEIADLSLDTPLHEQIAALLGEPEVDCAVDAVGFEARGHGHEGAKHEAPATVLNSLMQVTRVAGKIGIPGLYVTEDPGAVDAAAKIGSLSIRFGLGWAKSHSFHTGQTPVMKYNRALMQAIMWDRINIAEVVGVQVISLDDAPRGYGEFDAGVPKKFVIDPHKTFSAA
How it was run: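 Counterscreen run on the coupling enzyme alone to exclude false JMJD2E hits from FDH inhibition. FDH turnover of formaldehyde with NAD+ followed spectrophotometrically. Enzyme 50 μM; test compound at 200 μM; activity expressed as residual % of uninhibited FDH.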

PHD2, sequence (Q9GZT9 whole entry): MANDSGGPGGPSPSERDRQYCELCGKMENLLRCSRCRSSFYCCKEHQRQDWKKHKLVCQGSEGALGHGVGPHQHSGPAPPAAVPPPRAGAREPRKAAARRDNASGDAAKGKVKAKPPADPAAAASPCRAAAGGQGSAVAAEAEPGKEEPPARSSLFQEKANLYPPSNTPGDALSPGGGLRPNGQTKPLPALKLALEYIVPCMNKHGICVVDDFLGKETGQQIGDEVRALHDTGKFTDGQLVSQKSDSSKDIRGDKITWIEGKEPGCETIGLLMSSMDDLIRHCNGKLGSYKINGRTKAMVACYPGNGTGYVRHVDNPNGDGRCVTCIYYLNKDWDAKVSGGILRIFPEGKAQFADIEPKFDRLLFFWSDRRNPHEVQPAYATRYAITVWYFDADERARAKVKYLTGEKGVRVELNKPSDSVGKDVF

Compound | PHD2 Residual Activity (%) (PHD2) | pIC50 (JMJD2E) | JMJD2E inhibition (in words) (JMJD2E; FDH-coupled assay) | JMJD2E Residual Activity (%) (JMJD2E; FDH-coupled assay) | FDH Residual Activity (%) [1] | PHD2 inhibition (in words) (PHD2) | pIC50 (JMJD2E; read-out: JMJD2E IC50, FDH-coupled assay)
O=C(O)c1ccnc(C(=O)O)c1/C=C/c1ccccc1 [Compound 35, (E)-3-Styrylpyridine-2,4-dicarboxylic acid] | 85% | 4.18 | some recovery of inhibitory potency | 25% | 87% |  | 
O=C(O)c1ccnc(C(=O)O)c1Oc1ccccc1 [Compound 36, 3-Phenoxypyridine-2,4-dicarboxylic acid] | 88% |  | inactive | 48% | 91% | inactive | 
O=C(O)c1ccnc(C(=O)O)c1 [Compound 5, 2,4-pyridine dicarboxylic acid, reference compound] | 22% |  |  | 0% | 100% |  | 
O=C(O)c1ccnc(C(=O)O)c1-c1ccccc1 [Compound 34, 3-Phenylpyridine-2,4-dicarboxylic acid] | 100% |  |  | 84% | 100% |  | 

The remaining lines, values ahead:

PHD2 Residual Activity (%) (PHD2) | pIC50 (JMJD2E) | JMJD2E inhibition (in words) (JMJD2E; FDH-coupled assay) | JMJD2E Residual Activity (%) (JMJD2E; FDH-coupled assay) | FDH Residual Activity (%) [1] | PHD2 inhibition (in words) (PHD2) | pIC50 (JMJD2E; read-out: JMJD2E IC50, FDH-coupled assay) | Compound
23% |  | highly active |  |  |  | ~7.00 | Nc1c(C(=O)O)ccnc1C(=O)O [Compound 50, 3-amino-2,4-PDCA]
100% |  | potent | 0% | 83% | do not inhibit PHD2 |  | O=C(O)c1ccnc(C(=O)O)c1Nc1ccccc1 [Compound 37, 3-(Phenylamino)pyridine-2,4-dicarboxylic acid]
